High-throughput results from PubChem BioAssay.
Most compounds without a hit are left out; they make up all but 2.2% or so of the library.
ROMK mod = modulates human ROMK potassium channel activity | AID 1918 | B-score at 10 µM | 2% of 130,000 active | Tet-inducible ROMK, thallium flux fluorescence; actives lie on both sides | P48048;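 active = signal ratio slope over the read window, or its plate-corrected B-score, at least 3 SD from the plate mean, either direction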;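 also: B-score of the F/F0 ratio slope over 7 to 12 s after thallium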
Diaph act CS = activates diaphorase or chemically reduces, flagging diaphorase assay artifacts; activation factor at 20 µM; 0.005% of 190,000 active; AID 1229; Diaphorase/resazurin coupled assay, resorufin fluorescence, 16 min; active compounds read high; 1 = vehicle wells, 0 = NADH-free wells;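 active = diaphorase activity raised at least twofold by the compound at 20 µM; inactive = activation factor below 2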
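Assay system: bacterial diaphorase enzyme (C. kluyveri) / Input: enzyme 0.07 U/mL final / Medium: 50 mM HEPES pH 7.4 with 4.542 mM MgCl2, 0.005% Tween 20 / Doses: single compound dose of 20 µM, 1% DMSO final / Incubation: 16 min enzyme reaction, ambient temperature / Signal: fluorescence, excitation 544 nm and emission 590 nm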
PMI act = activators of human phosphomannose isomerase. purified human PMI, coupled resazurin fluorescence, 20 min; active compounds read high; 1 = vehicle control, 0 substrate-free wells. activation factor at 20 µM. 0.005% of 190,000 active;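 active = activation factor of 2 or more at 20 µM, relative to plate controls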
Target sequence (P34949 whole entry, looked up): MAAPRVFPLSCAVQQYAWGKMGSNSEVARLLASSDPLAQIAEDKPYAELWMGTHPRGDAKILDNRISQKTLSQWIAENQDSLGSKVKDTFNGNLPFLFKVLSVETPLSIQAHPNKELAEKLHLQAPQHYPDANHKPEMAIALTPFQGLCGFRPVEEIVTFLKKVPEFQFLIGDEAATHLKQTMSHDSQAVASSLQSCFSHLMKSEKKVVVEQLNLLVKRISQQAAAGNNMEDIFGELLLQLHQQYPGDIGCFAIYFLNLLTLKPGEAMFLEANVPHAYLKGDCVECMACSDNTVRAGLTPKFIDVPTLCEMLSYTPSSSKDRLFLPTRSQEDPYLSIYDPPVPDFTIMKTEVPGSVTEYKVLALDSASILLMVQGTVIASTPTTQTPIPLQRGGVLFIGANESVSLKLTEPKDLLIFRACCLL
G6PDH counter = counter-screen for G6PDH assay hits: L. mesenteroides G6PDH inhibition; Purified L. mesenteroides G6PDH, diaphorase/resazurin coupled fluorescence, 45 min; inhibition, % at 5 µM; 0.12% of 200,000 active; AID 1020; in the data active = inhibition above about 50%
Diaphorase inh = counter-screen for diaphorase-based assays: diaphorase inhibitors and chemical oxidizers; diaphorase resazurin-to-resorufin fluorescence, NADH, 16 min; bacterial (C. kluyveri) enzyme, not human; inhibition, % at 20 µM; 0.69% of 190,000 active;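 active = primary screen inhibition at 20 µM above a set limit, cut at about 50% in these data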;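 also: plate controls were DMSO with full reaction for no effect and wells lacking NADH for full effect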
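controls = No-NADH positive control and DMSO neutral control | system = Clostridium kluyveri diaphorase enzyme | timing = reaction incubation of 16 min at room temperature | signal = resorufin fluorescence 544/590 nm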
PMI act hi M6P = PMI (human) activation, high substrate; coupled PMI enzyme assay, resazurin fluorescence, 20 min; active compounds read high; 1 = untreated enzyme, 0 = substrate-free blank; P34949; activation factor at 20 µM; 0.34% of 190,000 active;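 active = activation factor of 2 or more at 20 µM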
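Test system – human PMI in coupled enzyme assay · Timing – 20 min incubation at room temperature · Detection – Diaphorase-driven resazurin-to-resorufin fluorescence, excitation 544, emission 590 nm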
ROMK retest = human ROMK channel modulation, retest confirmation | normalized thallium flux (F/F0 slope) at 10 µM | 54% of 3,000 active | shares compounds with ROMK mod | ROMK thallium flux, fluorescence ratio; active compounds read low;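 active = Flux at 10 µM at least 3 SD below or above vehicle control mean in one or both replicates; inconclusive = no clear call, values can overlap the other calls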
The depositor's hits bear a star; u = inconclusive; x = no result shown.

SMILES	ROMK mod	Diaph act CS	PMI act	G6PDH counter	Diaphorase inh	PMI act hi M6P	ROMK retest
Cc1ccn2cc(CCNC(=O)CC3CCCCC3)nc2c1	-0.583	1	1	4.3	4.2	0.9	x
COc1ccccc1C1CCN(c2cc(O)ccc2[N+](=O)[O-])CC1	x	x	x	x	x	x	0.0723
CC(C)CN(CC(C)C)c1ccc(/C=N/n2cnnc2)cc1[N+](=O)[O-]	0.706	0.6	0.7	3.6	38.0	0.6	x
CCOC(=O)/C=c1\s/c(=C\c2ccccc2C)c(=O)n1CC(=O)NCc1ccc2c(c1)OCO2	x	1	0.9	7.9	1.0	1	x
CSc1nccc(-c2nn(-c3ccc(C)cc3)ccc2=O)n1	4.39*	1.1	1.1	12.3	-12.0	1.1	0.0932
O=C(CSc1ccc2ccccc2n1)NCc1ccc2c(c1)OCO2	-5.25*	1	1.2	7.3	4.5	1.2	u
CCOC(=O)C1=C(C)NC(C)=C(C(=O)OCC)C1c1cccs1	x	0.9	0.8	-11.0	13.3	0.9	x
O=C1/C(=C/c2cccnc2)SC(=S)N1CC1CCCO1 (centres undefined)	-3.98*	0.9	0.9	2.0	5.8	0.8	u
CC1CN(S(=O)(=O)N2CCOCC2)CCN1S(=O)(=O)N1CCOCC1 (centres undefined)	1.31	0.9	1	9.9	13.9	0.9	x
CN(C)/N=C/c1ccc(P(c2ccc(/C=N/N(C)C)o2)c2ccc(/C=N/N(C)C)o2)o1	-0.000528	0.8	1	-2.5	20.0	1	x
CC(=O)OC(C(=O)N1CCOCC1)c1c(F)cccc1F (centres undefined)	x	1.1	0.9	8.2	-7.4	1	x
CCOc1ccccc1NC(=O)COC(=O)C(CC(C)C)N1C(=O)C2CC=CCC2C1=O (centres undefined)	x	0.8	0.8	2.0	22.8	0.9	0.0634*
CCCc1nnc(N2C(=O)c3cccc4cccc(c34)C2=O)s1	2.32*	0.9	0.9	6.6	10.5	1	0.0802
CC(C)NC(=O)/C(C#N)=C/c1ccc(N(C)C)o1	-7.43*	x	x	x	x	x	0.0471*
CCN1/C(=C\c2ccc3cc(C)ccc3[n+]2CC)Sc2cc(C)c(C)cc21	-4.96*	1.1	0.5	-6.8	-8.2	0.9	0.047*
CN(Cc1cn(-c2ccccc2)nc1-c1ccc2c(c1)OCO2)Cc1nccn1C	0.0166	0.8	0.9	2.9	18.3	1	x
O=C1Nc2ccccc2/C1=C/c1cccnc1	-1.84	1	1	-1.3	4.1	1	x
OCC1(Cc2cccc(C(F)(F)F)c2)CCN(Cc2cc(F)cc(F)c2)CC1	-0.19	0.8	0.9	6.3	16.8	0.9	x
COc1ccc(OC)c(S(=O)(=O)n2nnc3cc(Cl)ccc32)c1	0.698	1.1	1	2.7	-10.1	1.1	x
C=CCn1c(Br)nc2c1c(=O)[nH]c(=O)n2C	-1.1	0.9	0.9	-4.2	14.7	0.9	x
O=c1[nH]cnc2scc(-c3ccc(-c4ccccc4)cc3)c12	1.27	0.9	1.1	11.0	5.4	1	x
CC(=O)c1cccc(NC(=O)N2CCCC(C(=O)c3cc(F)ccc3F)C2)c1 (centres undefined)	0.237	0.9	0.9	13.9	6.1	1	x
O=C1CCCCCN1Sc1ccccc1	x	0.9	1.1	7.0	13.8	1	0.0428*
CCOc1cc(/C=N/n2cnnc2)cc(Br)c1O	x	0.9	1	18.0	12.6	1	0.0775
CCC1CCCCN1C(=O)COc1c(Br)cc(Br)c2cccnc12 (centres undefined)	-4.06*	0.7	0.9	6.8	26.2	0.7	0.0595*
Cc1ccc(S(=O)(=O)NCCC(=O)N2CCN(Cc3ccccc3)CC2)cc1	x	0.9	0.9	-12.8	5.1	0.9	x
C=CCn1c(N2CCCCCC2)nc2c1c(=O)[nH]c(=O)n2C	x	0.9	0.9	-20.6	12.5	0.9	x
